Active and inactive are the calls of the source. No cut-off for these calls is given here.
What was measured:
[1] = target: T1, Sphingosine 1-phosphate receptor 1 (Homo sapiens, UniProt P21453); assay: Displacement of [33P]sphingosine 1 phosphate from human S1P1 receptor expressed in CHO cells; assay type: cell-based
[2] = Plasma concentration in femoral artery cannulated Lewis rat at 3 mg/kg, po after 0.25 hrs; assay type: ADME, organism-based; set-up: dose 3 mg/kg, route oral
Procedure, shortened: (§1)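 Femoral artery cannulated Lewis rats (n = 3) given a single 3 mpk oral dose. PBL counts and plasma compound concentration sampled over time up to 72 h postdose. A repeat 3 mpk po challenge was given to the same animals.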

[3] = Plasma clearance in rat at 2 mg/kg, po and 1 mg/kg, iv; assay type: ADME, organism-based
Procedure, shortened: (§2)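 Rat PK at 2.0 mpk po and 1.0 mpk iv. Plasma compound levels measured.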

[4] = tested on: Rattus norvegicus; assay: Decrease in peripheral blood lymphocyte counts in Lewis rat at 3 mg/kg, po after 24 hrs; assay type: functional
Procedure, shortened: (§3)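 Rat oral dose-titration at 1–30 mpk po. Peripheral blood lymphocyte counts and plasma compound concentrations determined 24 h postdose.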

[5] = Volume of distribution at steady state in Beagle dog at 1 mg/kg, po and 0.5 mg/kg, iv; assay type: ADME, organism-based, Canis lupus familiaris; conditions: in vivo, read-out: Vdss
[6] = Plasma clearance in rhesus monkey at 1 mg/kg, po and 0.5 mg/kg, iv; assay type: ADME, organism-based, Macaca mulatta
Procedure, shortened: (§4)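 Single-dose PK at 1.0 mpk po and 0.5 mpk iv. Plasma compound levels measured.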

[7] = Plasma concentration in femoral artery cannulated Lewis rat at 3 mg/kg, po after 24 hrs; assay type: ADME, organism-based; set-up: dose 3 mg/kg, route oral
Procedure, shortened: (§5)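 Femoral artery cannulated Lewis rats (n = 3) got a single 3 mpk oral dose. Compound plasma concentration (nM) was measured serially over time up to 72 h postdose. Peripheral blood lymphocyte counts were taken in parallel at the same time points. The same animals were later given a second 3 mpk oral dose.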

[8] = Bioavailability in Beagle dog at 1 mg/kg, po and 0.5 mg/kg, iv; assay type: ADME, organism-based, Canis lupus familiaris; conditions: in vivo; procedure, shortened: as §4
[9] = tested on: Rattus norvegicus; assay: Decrease in peripheral blood lymphocyts in Lewis rat at 10 mg/kg, po after 24 hrs relative to control; assay type: functional; set-up: scale not given: the % may be the effect or the level left; procedure, shortened: as §3
[10] = Plasma concentration in femoral artery cannulated Lewis rat at 3 mg/kg, po after 32 hrs; assay type: ADME, organism-based; set-up: dose 3 mg/kg, route oral; procedure, shortened: as §5
[11] = target: T2, Sphingosine 1-phosphate receptor 4 (Homo sapiens, UniProt O95977); assay: Displacement of [33P]sphingosine 1 phosphate from human S1P4 receptor expressed in CHO cells; assay type: cell-based
T2 sequence (O95977 whole entry): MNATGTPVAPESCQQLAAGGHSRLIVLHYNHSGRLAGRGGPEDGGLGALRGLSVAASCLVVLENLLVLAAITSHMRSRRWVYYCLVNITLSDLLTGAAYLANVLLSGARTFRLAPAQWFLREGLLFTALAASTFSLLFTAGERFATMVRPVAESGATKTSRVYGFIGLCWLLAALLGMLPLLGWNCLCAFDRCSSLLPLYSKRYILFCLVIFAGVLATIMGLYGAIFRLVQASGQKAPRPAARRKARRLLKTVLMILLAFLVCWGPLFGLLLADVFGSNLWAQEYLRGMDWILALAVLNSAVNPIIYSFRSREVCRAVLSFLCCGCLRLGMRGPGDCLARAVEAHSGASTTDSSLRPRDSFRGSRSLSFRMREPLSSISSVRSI
Procedure, shortened: (§6)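 Competition binding with [33P]-labeled S1P on membranes of CHO cells stably expressing each human S1P receptor. Values are the mean of n = 3 determinations.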

[12] = Plasma concentration in femoral artery cannulated Lewis rat at 3 mg/kg, po after 20 hrs; assay type: ADME, organism-based; set-up: dose 3 mg/kg, route oral; procedure, shortened: as §5
[13] = tested on: Canis familiaris; assay: Cmax in Beagle dog at 1 mg/kg, po and 0.5 mg/kg, iv; assay type: ADME, organism-based, Canis lupus familiaris; conditions: in vivo; procedure, shortened: as §4
[14] = Cmax in rhesus monkey at 1 mg/kg, po and 0.5 mg/kg, iv; assay type: ADME, organism-based, Macaca mulatta; conditions: in vivo; procedure, shortened: as §4
[15] = tested on: Canis familiaris; assay: Maximal decrease in peripheral blood lymphocyte in Beagle dog at 1 mg/kg, po after 24 hrs; assay type: functional, organism-based; set-up: dose 1 mg/kg; conditions: Canis lupus familiaris
Procedure, shortened: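 Complete blood counts run alongside plasma concentrations after a single 1.0 mpk oral dose in beagle dog or rhesus monkey. Lymphocyte counts followed over time, with PBL lowering assessed at 24 h postdose.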

[16] = tested on: Rattus norvegicus; assay: Decrease in peripheral blood lymphocyte counts in femoral artery cannulated Lewis rat at 3 mg/kg, po after 48 hrs; assay type: functional; procedure, shortened: as §1
[17] = tested on: Rattus norvegicus; assay: Decrease in peripheral blood lymphocyte counts in Lewis rat at 1 mg/kg, po after 24 hrs; assay type: functional; procedure, shortened: as §3
[18] = tested on: Rattus norvegicus; assay: Decrease in peripheral blood lymphocyte counts in femoral artery cannulated Lewis rat at 3 mg/kg, po after 32 hrs; assay type: functional; procedure, shortened: as §1
[19] = tested on: Rattus norvegicus; assay: Decrease in peripheral blood lymphocyte counts in femoral artery cannulated Lewis rat at 3 mg/kg, po after 1 hr; assay type: functional; procedure, shortened: as §1
[20] = Volume of distribution at steady state in rhesus monkey at 1 mg/kg, po and 0.5 mg/kg, iv; assay type: ADME, organism-based, Macaca mulatta; conditions: in vivo, read-out: Vdss
[21] = Plasma concentration in femoral artery cannulated Lewis rat at 3 mg/kg, po after 48 hrs; assay type: ADME, organism-based; set-up: dose 3 mg/kg, route oral; procedure, shortened: as §5
[22] = tested on: Rattus norvegicus; assay: Decrease in peripheral blood lymphocyte counts in femoral artery cannulated Lewis rat at 3 mg/kg, po after 12 hrs; assay type: functional; procedure, shortened: as §1
[23] = Cmax in rat at 2 mg/kg, po and 1 mg/kg, iv; assay type: ADME, organism-based; conditions: in vivo; procedure, shortened: as §2
[24] = tested on: Rattus norvegicus; assay: Decrease in peripheral blood lymphocytes in Lewis rat at 3 mg/kg, po after 24 relative to hrs control; assay type: functional; set-up: scale not given: the % may be the effect or the level left; procedure, shortened: as §3
[25] = tested on: Rattus norvegicus; assay: Decrease in peripheral blood lymphocyte counts in femoral artery cannulated Lewis rat at 3 mg/kg, po after 16 hrs; assay type: functional; procedure, shortened: as §1
[26] = Plasma concentration in Lewis rat at 30 mg/kg, po after 24 hrs; assay type: ADME, organism-based; set-up: dose 30 mg/kg, route oral; procedure, shortened: as §3
[27] = tested on: Rattus norvegicus; assay: Decrease in peripheral blood lymphocyte counts in femoral artery cannulated Lewis rat at 3 mg/kg, po after 8 hrs; assay type: functional; procedure, shortened: as §1
[28] = target: Sphingosine 1-phosphate receptor 5 (Homo sapiens, UniProt Q9H228); assay: Displacement of [33P]sphingosine 1 phosphate from human S1P5 receptor expressed in CHO cells; assay type: cell-based; procedure, shortened: as §6
[29] = target: T1, Sphingosine 1-phosphate receptor 1; assay: Activity at human S1P1 receptor expressed in CHO cells by [35S]GTPgammaS binding assay; assay type: functional, cell-based
Procedure, shortened: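 Agonism measured as ligand-induced [35S]-GTPγS binding to membranes of CHO cells stably expressing the human S1P receptor.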

[30] = target: Sphingosine 1-phosphate receptor 3 (Homo sapiens, UniProt Q99500); assay: Displacement of [33P]sphingosine 1 phosphate from human S1P3 receptor expressed in CHO cells; assay type: cell-based
[31] = tested on: Rattus norvegicus; assay: Decrease in peripheral blood lymphocyte counts in femoral artery cannulated Lewis rat at 3 mg/kg, po after 6 hrs; assay type: functional; procedure, shortened: as §1
[32] = target: Sphingosine 1-phosphate receptor 2 (Homo sapiens, UniProt O95136); assay: Displacement of [33P]sphingosine 1 phosphate from human S1P2 receptor expressed in CHO cells; assay type: cell-based
[33] = tested on: Rattus norvegicus; assay: Decrease in peripheral blood lymphocyte counts in femoral artery cannulated Lewis rat at 3 mg/kg, po after 24 hrs; assay type: functional; procedure, shortened: as §1
[34] = tested on: Canis familiaris; assay: Plasma clearance in Beagle dog at 1 mg/kg, po and 0.5 mg/kg, iv; assay type: ADME, organism-based, Canis lupus familiaris; conditions: in vivo; procedure, shortened: as §4
[35] = tested on: Rattus norvegicus; assay: Decrease in peripheral blood lymphocytes in Lewis rat at 30 mg/kg, po after 24 hrs relative to control; assay type: functional; set-up: scale not given: the % may be the effect or the level left; procedure, shortened: as §3
[36] = Plasma concentration in femoral artery cannulated Lewis rat at 3 mg/kg, po after 4 hrs; assay type: ADME, organism-based; set-up: dose 3 mg/kg, route oral; procedure, shortened: as §5
[37] = Plasma concentration in femoral artery cannulated Lewis rat at 3 mg/kg, po after 1 hr; assay type: ADME, organism-based; set-up: dose 3 mg/kg, route oral; procedure, shortened: as §5
[38] = Bioavailability in rat at 2 mg/kg, po and 1 mg/kg, iv; assay type: ADME, organism-based; conditions: in vivo; procedure, shortened: as §2

T1 sequence (P21453 whole entry): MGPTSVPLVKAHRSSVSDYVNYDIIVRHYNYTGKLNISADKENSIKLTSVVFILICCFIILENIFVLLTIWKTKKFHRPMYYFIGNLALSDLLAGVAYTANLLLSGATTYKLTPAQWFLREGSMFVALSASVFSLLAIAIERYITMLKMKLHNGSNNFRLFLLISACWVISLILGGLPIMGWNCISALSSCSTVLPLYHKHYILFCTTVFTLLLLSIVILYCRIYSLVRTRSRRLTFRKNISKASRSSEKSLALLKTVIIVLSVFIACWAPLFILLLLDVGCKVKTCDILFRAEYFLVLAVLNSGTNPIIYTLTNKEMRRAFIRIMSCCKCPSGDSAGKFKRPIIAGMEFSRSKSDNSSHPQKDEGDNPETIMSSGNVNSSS
Sphingosine 1-phosphate receptor 2, sequence (O95136 whole entry): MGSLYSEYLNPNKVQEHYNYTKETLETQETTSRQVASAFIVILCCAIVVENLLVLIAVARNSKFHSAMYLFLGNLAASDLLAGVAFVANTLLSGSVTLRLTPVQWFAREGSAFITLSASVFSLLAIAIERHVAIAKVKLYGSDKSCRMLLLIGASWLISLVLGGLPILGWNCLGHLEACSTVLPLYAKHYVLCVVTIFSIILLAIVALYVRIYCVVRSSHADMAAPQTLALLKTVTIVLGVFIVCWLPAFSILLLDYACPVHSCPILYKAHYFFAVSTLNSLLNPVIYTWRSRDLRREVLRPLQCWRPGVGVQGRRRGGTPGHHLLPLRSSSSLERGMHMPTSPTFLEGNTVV
Sphingosine 1-phosphate receptor 3, sequence (Q99500 whole entry): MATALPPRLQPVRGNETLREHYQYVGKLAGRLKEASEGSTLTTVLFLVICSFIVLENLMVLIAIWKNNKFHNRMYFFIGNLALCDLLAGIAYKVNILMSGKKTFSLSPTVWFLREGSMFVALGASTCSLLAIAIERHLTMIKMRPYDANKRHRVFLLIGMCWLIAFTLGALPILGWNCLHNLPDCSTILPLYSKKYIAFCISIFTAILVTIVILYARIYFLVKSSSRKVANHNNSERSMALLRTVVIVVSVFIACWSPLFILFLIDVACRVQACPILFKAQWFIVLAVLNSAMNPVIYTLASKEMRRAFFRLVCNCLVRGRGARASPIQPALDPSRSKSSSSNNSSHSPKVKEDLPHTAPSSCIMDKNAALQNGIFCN
Sphingosine 1-phosphate receptor 5, sequence (Q9H228 whole entry): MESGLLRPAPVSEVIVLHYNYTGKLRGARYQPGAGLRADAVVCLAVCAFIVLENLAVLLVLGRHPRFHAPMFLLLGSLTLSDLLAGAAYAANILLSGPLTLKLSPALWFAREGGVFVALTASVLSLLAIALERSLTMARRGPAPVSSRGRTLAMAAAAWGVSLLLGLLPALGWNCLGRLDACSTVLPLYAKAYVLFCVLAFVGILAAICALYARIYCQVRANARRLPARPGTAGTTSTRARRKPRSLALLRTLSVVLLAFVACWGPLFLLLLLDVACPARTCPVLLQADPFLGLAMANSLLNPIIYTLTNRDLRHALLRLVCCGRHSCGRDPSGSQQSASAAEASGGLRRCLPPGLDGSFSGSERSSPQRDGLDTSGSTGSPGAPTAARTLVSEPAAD

SMILES: O=C(O)C1CN(Cc2ccc(OCc3cc(-c4ccccc4)c(C(F)(F)F)s3)cc2)C1
- IC50 [1]: 1.2 nM (antagonist)
- concentration at 0.25 h [2]: 72 nM
- clearance [3]: 12.3 mL/min/kg
- Activity [4]: 1530 µL⁻¹
- Vd [5]: 1.6 L/kg
- clearance [6]: 1.5 mL/min/kg
- concentration at 24 h [7]: 120 nM
- bioavailability [8]: 66%
- Activity [9]: 78%
- concentration at 32 h [10]: 34 nM
- IC50 [11]: 1600 nM (antagonist)
- concentration at 20 h [12]: 150 nM
- Cmax [13]: 1300 nM
- Cmax [14]: 1800 nM
- Activity [15]: Active
- Activity [16]: 4000 µL⁻¹
- Activity [17]: 2230 µL⁻¹
- Activity [18]: 1800 µL⁻¹
- Activity [19]: 3330 µL⁻¹
- Vd [20]: 1.4 L/kg
- concentration at 48 h [21]: 13 nM
- Activity [22]: 1530 µL⁻¹
- Cmax [23]: 300 nM
- Activity [24]: 78%
- Activity [25]: 1600 µL⁻¹
- concentration at 24 h [26]: 1400 nM
- Activity [27]: 1470 µL⁻¹
- IC50 [28]: 23 nM (antagonist)
- EC50 [29]: 0.5 nM (agonist)
- IC50 [30]: 530 nM (antagonist)
- Activity [31]: 1330 µL⁻¹
- IC50 [32]: > 10000 nM
- Activity [33]: 1570 µL⁻¹
- clearance [34]: 2.2 mL/min/kg
- Activity [35]: 79%
- concentration at 4 h [36]: 320 nM
- concentration at 1 h [37]: 270 nM
- bioavailability [38]: 79%

— ChEMBL document CHEMBL1149292, “A rational utilization of high-throughput screening affords selective, orally bioavailable 1-benzyl-3-carboxyazetidine sphingosine-1-phosphate-1 receptor agonists” (J Med Chem, 2004)
